Nine compounds from ChEMBL document CHEMBL2062525, “Substituted 3-(5-imidazo[2,1-b]thiazolylmethylene)-2-indolinones and analogues: synthesis, cytotoxic activity, and study of the mechanism of action” (J Med Chem, 2012) can be followed below.

One may read the GI50 as the concentration giving 50% growth inhibition. Low values mean greater sensitivity of the cells, high ones lower sensitivity of the cells. The LC50 is the concentration lethal to half of the exposed cells or organisms. Lower therefore signals greater toxicity. The TGI is the concentration at which net growth stops. The inhibition is the share of the control response that was lost under treatment. One may read the IC50 as the concentration needed to halve the response being measured. A higher IC50 goes with a need for much substance.

The structures appear in SMILES notation. A value given as a limit tells only on which side of the number the result lay.

Assay [1] in a line: Cytotoxicity against human CNS cancer cells after 48 hrs. In kind it is functional. The settings on record: Cancer cell lines. The method in brief: (§1)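 NCI 60-cell panel subpanel lines; compounds first screened at a single 10−5 M, then those passing threshold tested in five-concentration assay over 10−9 to 10−4 M (some to 10−3 M), 48 h exposure. Growth relative to untreated control measured as cell protein; GI50, TGI and LC50 derived; some values are means of two experiments.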

A short description of assay [2]: Cytotoxicity against human prostate cancer cells after 48 hrs. The following applies: Cancer cell lines. The class given is functional. The method in brief:
(§2)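 NCI 60-cell panel (subpanels include leukemia and prostate). […] Percent growth relative to untreated control; some repeats averaged over two experiments.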

Assay [3] can be described thus: Cytotoxicity against human leukemia cells after 48 hrs. The settings on record: Leukemia cell. The class given is functional. The method in brief: as §2
For assay [4], the species on record is Bos taurus. The assay can be described thus: Displacement of [3H]colchicine from bovine brain tubulin at 5 uM after 10 mins. Background: Displacement assays read how much labelled ligand stays bound in the presence of the test substance.
The nature of assay [5]: Inhibition of bovine brain tubulin assembly after 20 mins. Also noted: species or system Bos taurus.
Assay [6] is described as follows: Cytotoxicity against human melanoma cells after 48 hrs. The class given is functional. The settings on record: Melanoma cell; for CC50: read-out: LC50 (the source's name). The essentials:
as §1

A short description of assay [7]: Cytotoxicity against human COLON cells after 48 hrs. The class given is functional. The method in brief:
as §1

A short description of assay [8]: Cytotoxicity against human renal cancer cells after 48 hrs. In kind it is functional. The settings on record: Cancer cell lines; for CC50: read-out: LC50 (the source's name). The essentials:
as §1

The test system of assay [9] is NSCLC. In words: Cytotoxicity against human NSCLC cells after 48 hrs. The class given is functional. The essentials:
as §1

The nature of assay [10]: Cytotoxicity against human breast cancer cells after 48 hrs. In kind it is functional. The settings on record: Cancer cell lines. The method in brief: as §1
Assay [11] in a line: Cytotoxicity against human ovarian cancer cells after 48 hrs. The settings on record: Cancer cell lines. The class given is functional. The method in brief:
as §1

Turning to `COc1nc2sccn2c1/C=C1/C(=O)Nc2ccccc21`, the GI50 in assay [1] was 0.25 µM; in assay [2] it was 0.55 µM; in assay [3], 0.5 µM; in [6] it was 0.47 µM; in assay [7] it was 0.29 µM; in assay [8] it was 0.54 µM. Besides, the GI50 in assay [9] stood at 0.43 µM; in assay [10], 0.28 µM; in assay [11] it was 0.44 µM. Also, the figures for the LC50 in assay [1], in [9] and in [10] were 50.1 µM, 93.3 µM and 91.2 µM, respectively. For the same compound, the TGI was determined as 7.94 µM in assay [1]; 29.5 µM in assay [2]; 21.4 µM in assay [3]; 40.7 µM in assay [6]; 13.8 µM in [7]; 38.9 µM in assay [8]. The TGI in [9] was determined as 51.3 µM; in assay [10], 13.2 µM; in assay [11], 20.4 µM. Also, the LC50 (concentration killing 50% of cells) in assay [3] is 60.3 µM. In assay [4], this compound displayed an inhibition of 48%. This compound also yielded an IC50 in assay [5] of 3.7 µM. The CC50 in assay [6] came out at 95.5 µM. Further, the LC50 (concentration giving 50% net cell kill) in assay [7] came to 89.1 µM.
For the compound `COc1ccc2c(c1)C(=Cc1c(OC)nc3sccn13)C(=O)N2C` (mixture of isomers), the GI50 in [1] stood at 0.38 µM; in assay [2] it was 0.55 µM; in [3], 0.16 µM; in [6] it was 0.79 µM; in [7] it was 0.35 µM; in [8], 0.71 µM. Moreover, the GI50 in assay [9] turned out to be 1.02 µM; in assay [10], 0.49 µM; in [11] it was 0.63 µM. The TGI in assay [1] was determined as 18.6 µM; in [6] it was 72.4 µM; in assay [7], 24 µM; in assay [8] it was 53.7 µM; in assay [9], 58.9 µM; in assay [10], 49 µM. The compound also registered a TGI in assay [11] of 31.6 µM. Also, in assay [3], the LC50 (concentration killing 50% of cells) stood at 79.4 µM. In assay [4], the inhibition was 45%. In addition, in assay [5], the IC50 turned out to be 3.8 µM. In assay [6], the CC50 was found to be 91.2 µM. In addition, the LC50 (concentration giving 50% net cell kill) in assay [7] was 87.1 µM.
Regarding `COc1nc2sccn2c1/C=C1/C(=O)Nc2cc(Cl)ccc21`, the GI50 in [1] worked out at 0.35 µM; in assay [2], 0.39 µM; in assay [3] it was 0.14 µM; in assay [6], 0.21 µM; in assay [7], 0.33 µM; in assay [8], 0.62 µM. Besides, the GI50 stood at 1.29 µM in [9], 0.54 µM in assay [10] and 0.65 µM in assay [11]. Moreover, the LC50 in [1] came out at 75.9 µM. The TGI in assay [1] is 16.2 µM; in assay [2], 69.2 µM; in assay [3], 5.37 µM; in assay [6] it was 34.7 µM; in assay [7], 22.4 µM; in [8], 49 µM. Further, the TGI in assay [9] worked out at 79.4 µM; in [10], 58.9 µM; in assay [11] it was 21.4 µM. In assay [4], the inhibition is 53%. For the same compound, the IC50 in assay [5] amounted to 13 µM. The figures for the CC50 in assay [6] and in assay [8] were 93.3 µM and 85.1 µM, respectively. In [7], the LC50 (concentration giving 50% net cell kill) is 79.4 µM. In addition, in [11], the LC50 (concentration killing 50% of starting cells) turned out to be 89.1 µM.
For `O=C1Nc2ccc(Cl)cc2C1=Cc1c(-c2ccccn2)nc2sccn12` (mixture of isomers), the GI50 turned out to be 0.71 µM in assay [1]; 1.26 µM in assay [2]; 0.28 µM in assay [3]; 0.68 µM in [6]; 0.52 µM in assay [7]; 1.15 µM in assay [8]. For the same compound, the GI50 in [9] amounted to 1.78 µM; in assay [10], 0.45 µM; in assay [11] it was 1.62 µM. The LC50 in assay [1] is 66.1 µM; in assay [9], 58.9 µM; in assay [10], 42.7 µM. Moreover, the TGI in assay [1] worked out at 22.4 µM; in [2], 19.1 µM; in assay [3], 7.08 µM; in [6] it was 11.8 µM; in [7], 10.5 µM; in assay [8], 10.5 µM. Moreover, the results for the TGI in assay [9], in assay [10] and in assay [11] were 18.2 µM, 7.76 µM and 17.4 µM, respectively. Besides, the figures for the LC50 (concentration killing 50% of cells) in assay [2] and in assay [3] were 47.9 µM and 69.2 µM, respectively. The inhibition in assay [4] is 13%. In assay [5], this compound yielded an IC50 above 20 µM. Also, the results for the CC50 in assay [6] and in [8] were 51.3 µM and 43.6 µM, respectively. The same compound had an LC50 (concentration giving 50% net cell kill) in assay [7] of 33.9 µM. In assay [11], this compound showed an LC50 (concentration killing 50% of starting cells) of 50.1 µM.
With `O=C1Nc2cc(Cl)ccc2C1=Cc1c(-c2ccccn2)nc2sccn12` (mixture of isomers), the GI50 in assay [1] was 0.17 µM; in [2], 0.15 µM; in assay [3] it was 0.06 µM; in [6] it was 0.12 µM; in assay [7], 0.11 µM; in assay [8] it was 0.25 µM. For the same compound, the results for the GI50 in assay [9], in assay [10] and in assay [11] were 0.33 µM, 0.21 µM and 0.27 µM, respectively. In addition, the LC50 in [1] was determined as 38 µM; in [9], 49 µM; in assay [10], 46.8 µM. The TGI was 6.03 µM in assay [1]; 31.6 µM in [2]; 4.57 µM in assay [3]; 15.1 µM in [6]; 21.9 µM in assay [7]; 15.8 µM in assay [8]. Besides, the figures for the TGI in [9], in assay [10] and in assay [11] were 28.8 µM, 12.6 µM and 11.5 µM, respectively. In [4], this compound came in with an inhibition of 48%. The IC50 in assay [5] was 9.3 µM. Also, the CC50 in [6] amounted to 38.9 µM; in [8] it was 42.7 µM. The LC50 (concentration giving 50% net cell kill) in assay [7] was found to be 46.8 µM. The LC50 (concentration killing 50% of starting cells) in assay [11] turned out to be 36.3 µM.
In the case of `COc1nc2sccn2c1/C=C1/C(=O)N(C)c2ccccc21`, the GI50 in [1] amounted to 11 µM; in assay [2], 21.4 µM; in assay [3] it was 3.89 µM; in assay [6] it was 8.71 µM; in assay [7] it was 2.24 µM; in [8], 15.8 µM. Also, the GI50 was found to be 7.94 µM in [9], 2.19 µM in [10] and 6.46 µM in [11]. Also, the TGI stood at 77.6 µM in assay [1]; 43.6 µM in assay [3]; 77.6 µM in assay [6]; 60.3 µM in assay [7]; 85.1 µM in assay [8]; 95.5 µM in [9]. This compound displayed a TGI in assay [10] of 60.3 µM.
With `COc1ccc2c(c1)/C(=C\c1c(-c3ccc(C)cc3)nc3sc(C)cn13)C(=O)N2C`, the GI50 in assay [1] was 39.8 µM; in assay [2], 5.37 µM; in assay [3] it was 4.37 µM; in assay [6] it was 52.5 µM; in [7], 6.03 µM; in [8], 4.79 µM. Also, the GI50 is 14.8 µM in assay [9], 12.9 µM in [10] and 56.2 µM in [11]. The TGI in [3] came to 56.2 µM; in assay [7], 33.1 µM; in assay [8] it was 70.8 µM; in assay [9], 85.1 µM; in assay [10], 72.4 µM.
Regarding `COc1cc(-c2nc3sc(C)cn3c2/C=C2/C(=O)Nc3ccccc32)c(Br)c(OC)c1OC`, the GI50 in assay [1] was 23.4 µM; in [2], 30.2 µM; in assay [3] it was 36.3 µM; in [6] it was 29.5 µM; in [7], 26.3 µM; in assay [8], 30.9 µM. The GI50 in assay [9] came out at 32.4 µM; in assay [10] it was 19.1 µM; in assay [11], 39.8 µM. In addition, the TGI came to 55 µM in [1]; 85.1 µM in assay [2]; 85.1 µM in assay [6]; 75.9 µM in [7]; 75.9 µM in [8]; 89.1 µM in assay [9]. In addition, the figures for the TGI in [10] and in [11] were 63.1 µM and 85.1 µM, respectively.
As for `Cc1nn2c(/C=C3/C(=O)Nc4c3ccc3ccccc43)c(C)nc2s1`, the GI50 in [1] turned out to be 0.39 µM; in [2] it was 0.38 µM; in [3] it was 0.17 µM; in assay [6], 0.68 µM; in assay [7], 0.35 µM; in assay [8], 0.83 µM. Also, the GI50 turned out to be 0.87 µM in [9], 0.3 µM in assay [10] and 0.91 µM in assay [11]. Moreover, the figures for the median lethal concentration (LC50) in assay [1], in assay [9] and in [10] were 46.8 µM, 74.1 µM and 75.9 µM, respectively. The LC50 (concentration killing 50% of cells) came to 15.1 µM in [2] and 66.1 µM in [3]. Moreover, the TGI in [2] was found to be 5.13 µM; in assay [3], 3.31 µM; in assay [6] it was 17 µM; in [7] it was 6.61 µM; in assay [8] it was 10.5 µM; in [9], 15.5 µM. Moreover, the concentration for total growth inhibition (TGI) in assay [10] was found to be 6.31 µM; in assay [11] it was 11.8 µM. The inhibition in assay [4] is 45%. The compound further displayed an IC50 in assay [5] of 16 µM. Besides, the CC50 in assay [6] worked out at 70.8 µM; in assay [8], 56.2 µM. The compound further had an LC50 (concentration giving 50% net cell kill) in assay [7] of 49 µM. Further, in [11], the LC50 (concentration killing 50% of starting cells) amounted to 56.2 µM.
